Test results taken from BindingDB's records for doi:10.1021/jm901214q (Abbott Laboratories, 2010).

Target: Cannabinoid receptor 2 (Homo sapiens, UniProt P34972)
Test: Agonist activity at human recombinant CB2 receptor expressed in HEK293 cells coexpressing Galphaq/o5 assessed as calcium mobilization by FLIPR assay
Outline: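 HEK cells stably coexpressing human CB2 and chimeric Gαq/o5 were seeded at 75 000 cells/well the day before and loaded with no-wash calcium dye. Mean ± SEM, ≥3 experiments in duplicate.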

Chain of Cannabinoid receptor 2 (P34972 whole entry): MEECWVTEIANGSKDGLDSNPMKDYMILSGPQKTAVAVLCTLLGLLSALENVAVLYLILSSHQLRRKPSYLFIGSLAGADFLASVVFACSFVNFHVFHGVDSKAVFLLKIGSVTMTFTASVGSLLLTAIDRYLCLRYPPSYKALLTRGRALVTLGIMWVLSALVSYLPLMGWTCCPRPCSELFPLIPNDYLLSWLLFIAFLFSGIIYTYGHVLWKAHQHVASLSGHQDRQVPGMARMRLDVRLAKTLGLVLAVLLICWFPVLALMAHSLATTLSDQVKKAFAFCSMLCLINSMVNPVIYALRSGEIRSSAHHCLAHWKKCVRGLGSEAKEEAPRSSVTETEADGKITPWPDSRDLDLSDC

CN1CCCCC1Cn1cc(C(=O)c2cc([N+](=O)[O-])ccc2I)c2ccccc21 (stereo unspecified) [3-[(2-iodo-5-nitrophenyl)carbonyl]-1-[(1-methylpiperidin-2-yl)methyl]-1H-indole] gave an EC50 greater than 10 µM.
